{
  "source": "paper PMC4420653",
  "about": "(Biochemical pharmacology, 2015)",
  "key": {"ALDH1A2": {"target": "T1, ALDH1A2 (Mus musculus, UniProt Q62148)", "T1 sequence (Q62148 1-518)": "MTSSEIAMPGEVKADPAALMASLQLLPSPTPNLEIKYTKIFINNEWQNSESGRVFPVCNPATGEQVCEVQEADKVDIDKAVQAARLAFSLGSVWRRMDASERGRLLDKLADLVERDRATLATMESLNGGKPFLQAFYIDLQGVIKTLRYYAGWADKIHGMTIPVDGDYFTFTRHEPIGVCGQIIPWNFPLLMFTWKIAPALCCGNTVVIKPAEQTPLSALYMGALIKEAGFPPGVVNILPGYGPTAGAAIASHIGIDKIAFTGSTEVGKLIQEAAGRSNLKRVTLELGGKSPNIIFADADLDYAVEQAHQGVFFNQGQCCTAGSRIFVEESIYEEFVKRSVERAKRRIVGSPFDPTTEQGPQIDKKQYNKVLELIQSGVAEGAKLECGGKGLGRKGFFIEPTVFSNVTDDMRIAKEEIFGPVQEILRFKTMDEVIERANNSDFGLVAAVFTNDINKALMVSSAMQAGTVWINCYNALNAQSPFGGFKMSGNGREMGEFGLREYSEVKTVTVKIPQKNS", "settings": "mouse testes S10 fractions"}, "[1]": {"test": "WIN 18,446 pharmacokinetics in mice", "type": "in vivo, mouse"}, "[2]": {"tested_on": "testis atRA concentrations", "test": "Testis atRA concentrations after WIN 18,446 administration", "type": "in vivo, mouse", "settings": "for testis atRA concentration: single dose"}, "[3]": {"tested_on": "atRA formation in mouse liver S10 protein", "test": "Time dependent inhibition of atRA formation in liver S10 protein", "type": "biochemical", "settings": "pooled liver S10 protein, 1 µM WIN 18,446 preincubation"}, "[4]": {"tested_on": "atRA formation in mouse liver S10 fractions", "test": "Inhibition of atRA formation by WIN 18,446 in liver S10 fractions", "type": "biochemical", "settings": "read-out: IC50 for inhibition of atRA formation; pooled liver S10, 100 nM at-retinal, 2 mM NAD+"}, "[5]": {"tested_on": "ALDH1A1 and ALDH1A2 protein expression", "test": "ALDH1A1 and ALDH1A2 protein expression in liver and testis of treated mice", "type": "in vivo, mouse", "settings": "8 days of treatment", "how_it_was_run": "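Test compound was given orally at 125 mg/kg every 24 h for 8 days (n=3), alongside a single-dose group (n=3) and vehicle controls dosed with 1% gum tragacanth (n=8). S10 fractions (microsomes plus cytosol) were made from each mouse's testes (17–45 mg) and liver (114–309 mg), protein was measured by BCA, and ALDH1A1 and ALDH1A2 were quantified by LC-MS/MS. Mean ± SD.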"}, "[6]": {"tested_on": "atRA formation in mouse testis S10 fractions", "test": "Inhibition of atRA formation by WIN 18,446 in testis S10 fractions", "type": "biochemical"}, "[7]": {"tested_on": "liver atRA concentrations", "test": "Liver atRA concentrations after WIN 18,446 administration", "type": "in vivo, mouse"}, "[8]": {"tested_on": "atRA formation in mouse liver S10 protein", "type": "biochemical"}, "[9]": {"settings": "500 nM, ultracentrifugation"}, "[10]": {"tested_on": "atRA formation in human testis", "settings": "human testicular tissue; cited from earlier work"}, "[11]": {"tested_on": "serum atRA concentrations", "test": "Serum atRA concentrations after WIN 18,446 administration", "type": "in vivo, mouse"}, "[12]": {"tested_on": "atRA formation in testes S10 fractions", "test": "atRA formation velocity in testes S10 fractions from WIN 18,446 treated mice", "type": "in vivo, mouse"}, "ALDH1A1": {"tested_on": "ALDH1A1", "settings": "read-out: Km of atRA formation; recombinant ALDH1A1; cited from earlier work"}, "[13]": {"test": "Tissue half-life of atRA from concentration-time curves after WIN 18,446", "type": "in vivo", "settings": "C57BL/6-129, mouse, po, 125 mg/kg"}, "AOX": {"target": "AOX", "settings": "cited from earlier work"}, "[14]": {"tested_on": "atRA formation in the mouse liver", "settings": "cited from earlier work"}, "[15]": {"settings": "eight daily doses 125 mg/kg po, mice"}, "[16]": {"settings": "125 mg/kg once a day for 8 days"}},
  "note": "Several values for one entry are separate records, joined by “and”; a condition that tells them apart may be missing. Identical values can stand only once. Entries after “also recorded” stand apart in the source; their conditions may differ. Like-named read-outs stand apart in the source and are kept apart here.",
  "data": [
    {"smiles": "O=C(NCCCCCCCCNC(=O)C(Cl)Cl)C(Cl)Cl", "note": "[WIN 18,446]", "values": [
      {"measurement": "KI (time dependent inhibition)", "setting": "ALDH1A2", "result": "420 ± 190", "unit": "nM"},
      {"measurement": "average concentration over the 24 hour dosing interval", "setting": "[1]; day 8 of dosing 125 mg/kg po", "result": 3.5, "unit": "µM"},
      {"measurement": "AUC0–24", "setting": "[1]; [15]", "result": 87.6, "unit": "µM·h"},
      {"measurement": "Cmax", "setting": "[1]; [15]", "result": 8.5, "unit": "µM"},
      {"measurement": "increase in Cmax versus single dose", "setting": "[1]; eight daily doses vs single dose", "result": 7, "unit": "fold"},
      {"measurement": "AUC0-∞", "setting": "[1]; single dose 125 mg/kg po, mice", "result": 2.5, "unit": "µM·h"},
      {"measurement": "Cmax", "setting": "[1]; single dose 125 mg/kg po, mice", "result": 1.3, "unit": "µM"},
      {"measurement": "average concentration over a 24 hour interval", "setting": "[1]; single dose 125 mg/kg po, mice", "result": 0.1, "unit": "µM"},
      {"measurement": "time to reach Cmax", "setting": "[1]; single dose 125 mg/kg po, mice", "result": "≤ 30", "unit": "min"},
      {"measurement": "two compartment model parameter A", "setting": "[1]; single dose, fit of equation 4", "result": -6.6, "unit": "µM"},
      {"measurement": "two compartment model parameter B", "setting": "[1]; single dose, fit of equation 4", "result": 6.2, "unit": "µM"},
      {"measurement": "two compartment model parameter C", "setting": "[1]; single dose, fit of equation 4", "result": 0.4, "unit": "µM"},
      {"measurement": "two compartment model parameter α", "setting": "[1]; single dose, fit of equation 4", "result": "1.3e+06", "unit": "h⁻¹"},
      {"measurement": "two compartment model parameter β", "setting": "[1]; single dose, fit of equation 4", "result": 3.7, "unit": "h⁻¹"},
      {"measurement": "two compartment model parameter γ", "setting": "[1]; single dose, fit of equation 4", "result": 0.2, "unit": "hr-^1"},
      {"measurement": "average testicular atRA concentration over the 24 hours dosing interval", "setting": "[2]; [16]", "result": "1.5 ± 0.3", "unit": "pmol/g"},
      {"measurement": "testicular atRA concentration, average for the dosing interval", "setting": "[2]; [16]", "result": "33 % of control and 33 ± 5 % of control"},
      {"measurement": "decrease in testicular atRA", "setting": "[2]; abstract, dosing not specified", "result": "over 90%"},
      {"measurement": "time of first significant reduction of testis atRA", "setting": "[2]; after the first dose, p < 0.01", "result": 0.5, "unit": "h"},
      {"measurement": "observed decrease in testis atRA concentrations", "setting": "[2]; following WIN 18,446 dosing (compared with single dose prediction)", "result": 67, "unit": "%"},
      {"measurement": "testis atRA concentration", "setting": "[2]; 24 hours after dosing", "result": "23 % of control"},
      {"measurement": "testis atRA concentration", "setting": "[2]; by 4 hours", "result": "< 10 % of control"},
      {"measurement": "testicular atRA concentration", "setting": "[2]; time 0 hr before the 8th dose", "result": "60 % of control"},
      {"measurement": "time dependent inhibition of atRA formation", "setting": "[3]", "result": "not liver S10 protein; also recorded: not in the liver"},
      {"measurement": "IC50", "setting": "[4]", "result": "92 ± 2", "unit": "nM"},
      {"measurement": "change in ALDH1A1 or ALDH1A2 expression in liver or testis", "setting": "[5]", "result": "not significantly altered; also recorded: not significantly changed"},
      {"measurement": "IC50", "setting": "[6]; read-out: IC50 for inhibition of atRA formation, pooled testis S10, 100 nM at-retinal, 2 mM NAD+", "result": "59 ± 1", "unit": "nM"},
      {"measurement": "maximum inhibition of atRA formation", "setting": "[6]; testis S10 fractions", "result": "> 95", "unit": "%"},
      {"measurement": "average liver atRA concentration", "setting": "[7]; [16]", "result": "5.4 ± 1.9", "unit": "pmol/g"},
      {"measurement": "reduction in average liver atRA concentration versus vehicle", "setting": "[7]; [16]", "result": "32% and 32 ± 3%"},
      {"measurement": "decrease in liver atRA", "setting": "[7]; abstract, dosing not specified", "result": 50, "unit": "%"},
      {"measurement": "time of first significant reduction of liver atRA", "setting": "[7]; after the first dose, p < 0.01", "result": 0.5, "unit": "h"},
      {"measurement": "decrease in hepatic atRA concentration", "setting": "[7]; single dose", "result": 42, "unit": "%"},
      {"measurement": "time of return of liver atRA to baseline", "setting": "[7]; single dose", "result": 12, "unit": "h"},
      {"measurement": "liver atRA concentration", "setting": "[7]; single dose, by 4 hours after dosing", "result": "58 % of control"},
      {"measurement": "hepatic atRA concentration on return", "setting": "[7]; single dose, within 24 hours", "result": 100, "unit": "%"},
      {"measurement": "inhibition of atRA formation", "setting": "[8]; WIN 18,446 5000 nM alone, 1000 nM at-retinal, Figure 2D", "result": "60 ± 2", "unit": "%"},
      {"measurement": "fu in mouse serum", "setting": "[9]", "result": "> 0.99"},
      {"measurement": "inhibition of atRA formation in human testis", "setting": "[10]", "result": "more than 95%"},
      {"measurement": "average serum atRA concentration", "setting": "[11]; [16]", "result": "1.3 ± 0.7", "unit": "pmol/g"},
      {"measurement": "time of first significant decrease of serum atRA", "setting": "[11]; after the first dose, p < 0.05", "result": 2, "unit": "h"},
      {"measurement": "time of return of serum atRA to baseline", "setting": "[11]; single dose", "result": 24, "unit": "h"},
      {"measurement": "serum atRA concentration", "setting": "[11]; single dose, by 4 hours", "result": "< 20 % of control"},
      {"measurement": "decrease in atRA formation in testes S10", "setting": "[12]; at the time of the 8th dose (24 hours after 7th dose)", "result": "79 ± 5", "unit": "%"},
      {"measurement": "decrease in atRA formation in testes S10", "setting": "[12]; testes collected 24 hours after single dose 125 mg/kg, 125 mg/kg", "result": "55 ± 2% and 55%"}
    ]},
    {"smiles": "CC1=C(/C=C/C(C)=C/C=C/C(C)=C/C=O)C(C)(C)CCC1", "note": "[at-retinal, all-trans retinal]", "values": [
      {"measurement": "Km", "setting": "ALDH1A1", "result": 0.285, "unit": "µM"}
    ]},
    {"smiles": "CC1=C(/C=C/C(C)=C/C=C/C(C)=C/C(=O)O)C(C)(C)CCC1", "note": "[atRA, all-trans retinoic acid]", "values": [
      {"measurement": "half-life", "setting": "[13]; liver", "result": "< 30", "unit": "min"},
      {"measurement": "half-life", "setting": "[13]; serum", "result": "30 ± 6", "unit": "min"},
      {"measurement": "half-life", "setting": "[13]; testis", "result": "78 ± 6", "unit": "min"}
    ]},
    {"smiles": "NNc1nncc2ccccc12", "note": "[hydralazine]", "values": [
      {"measurement": "KI", "setting": "AOX", "result": "83000 ± 27000", "unit": "nM"},
      {"measurement": "kinact", "setting": "AOX", "result": "3.8 ± 0.4", "unit": "hr-^1"},
      {"measurement": "inhibition of atRA formation", "setting": "[8]; hydralazine 1 mM, 45 min preincubation, liver S10, 1000 nM at-retinal", "result": "approximately 50%"}
    ]},
    {"smiles": "Cc1ncc(CO)c(C=O)c1O", "note": "[pyridoxal]", "values": [
      {"measurement": "inhibition of atRA formation", "setting": "[14]", "result": "approximately 5%"}
    ]}
  ]
}
